B1: tRNA (parent)
chain: GUUCCGUUGGCGUAAUGGUAACGCGUCUCCCUCCUAAGGAGAAGACUGCGGGUUCGAGUCCCGUACGGAACG

Variants of: B1
Assay: yeast fitness, log relative to wild type (ln ratio); higher = fitter; tRNA-Arg(CCU), competitive growth, 37 C, 1 M NaCl
Summary of the method: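 A combinatorial tRNA-Arg(CCU) variant library was carried on a HIS3 centromeric plasmid in BY4742 lacking the chromosomal gene, from two independent transformations. Pools grew 4 generations in SC-HIS at 30 °C, then ~6.5 generations (~26.5 h) in SC-HIS 1M NaCl at 37 °C, with three outputs per input. Variants were counted by 125 bp paired-end Illumina sequencing. Fitness is ln of each genotype's generations (OD-scaled log2 output/input frequency, inverse-variance weighted across replicates) over the wild-type's.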

Variant | yeast fitness (ln)
AGUCCAUUGGCGUAAUGGUAACGCGUUUCCCUCCUAAGGAGACGACUGCGGGUUCGAGUCCCGUACGGGUCG [G1A U2G G6A C27U A43C A69G A70U] | -0.379
AUUCCUUUGGCGUAAUGGUAACGCGUCUCCCUCCUAAGGAGACGAUUGCGGGUUCGAGUCCCGUAUGGGUUG [G1A G6U A43C C46U C66U A69G A70U C71U] | -0.429
GUUCCGUUGGCGUAAUGGUAACGCGUUUCCCUCCUAAGGAGAAGACUGCGGGUUCGAGUCCCGUACGGAUUG [C27U A70U C71U] | -0.149
GUUCCAUUGGCGUAAUGGUAACGCGUCUCCCUCCUAAGGAGAAGAUUGCGGGUUCGAGUCCCGUAUGGAUCG [G6A C46U C66U A70U] | -0.00103
GUUCCGUUGGCGUAAUGGUAACGCGUUUCCCUCCUAAGGAGAAGACUGCGGGUUCGAGUCCCGUAUGGGAUG [C27U C66U A69G C71U] | -0.313
GCUCCGUUGGCGUAAUGGUAACGCGUUUCCCUCCUAAGGAGACGACUGCGGGUUCGAGUCCCGUAAGGAUUG [U2C C27U A43C C66A A70U C71U] | -0.319
GUUCCAUUGGCGUAAUGGUAACGCGUUUCCCUCCUAAGGAGACGAUUGCGGGUUCGAGUCCCGUAAGGGGCG [G6A C27U A43C C46U C66A A69G A70G] | -0.229
AUUCCUUUGGCGUAAUGGUAACGCGUCUCCCUCCUAAGGAGAAGAUUGCGGGUUCGAGUCCCGUAAGGAACG [G1A G6U C46U C66A] | -0.0835
AGUCCUUUGGCGUAAUGGUAACGCGUCUCCCUCCUAAGGAGACGAUUGCGGGUUCGAGUCCCGUACGGAGUG [G1A U2G G6U A43C C46U A70G C71U] | -0.338
GCUCCAUUGGCGUAAUGGUAACGCGUCUCCCUCCUAAGGAGACGACUGCGGGUUCGAGUCCCGUAUGGAACG [U2C G6A A43C C66U] | -0.121
GGUCCGUUGGCGUAAUGGUAACGCGUUUCCCUCCUAAGGAGAAGAUUGCGGGUUCGAGUCCCGUACGGGGCG [U2G C27U C46U A69G A70G] | -0.355
AUUCCAUUGGCGUAAUGGUAACGCGUUUCCCUCCUAAGGAGACGACUGCGGGUUCGAGUCCCGUAUGGAUCG [G1A G6A C27U A43C C66U A70U] | -0.304
GUUCCGUUGGCGUAAUGGUAACGCGUCUCCCUCCUAAGGAGACGACUGCGGGUUCGAGUCCCGUAUGGAUCG [A43C C66U A70U] | -0.105
AGUCCUUUGGCGUAAUGGUAACGCGUCUCCCUCCUAAGGAGAAGAUUGCGGGUUCGAGUCCCGUACGGGUCG [G1A U2G G6U C46U A69G A70U] | -0.211
AUUCCAUUGGCGUAAUGGUAACGCGUCUCCCUCCUAAGGAGACGAUUGCGGGUUCGAGUCCCGUACGGGUUG [G1A G6A A43C C46U A69G A70U C71U] | -0.473
AUUCCUUUGGCGUAAUGGUAACGCGUCUCCCUCCUAAGGAGAAGACUGCGGGUUCGAGUCCCGUAUGGAAUG [G1A G6U C66U C71U] | -0.425
ACUCCUUUGGCGUAAUGGUAACGCGUUUCCCUCCUAAGGAGAAGAUUGCGGGUUCGAGUCCCGUACGGAUUG [G1A U2C G6U C27U C46U A70U C71U] | -0.13
ACUCCAUUGGCGUAAUGGUAACGCGUUUCCCUCCUAAGGAGACGACUGCGGGUUCGAGUCCCGUACGGAAUG [G1A U2C G6A C27U A43C C71U] | -0.295
GUUCCUUUGGCGUAAUGGUAACGCGUCUCCCUCCUAAGGAGAAGAUUGCGGGUUCGAGUCCCGUAAGGGUUG [G6U C46U C66A A69G A70U C71U] | -0.418

Variant | yeast fitness (ln)
GGUCCUUUGGCGUAAUGGUAACGCGUUUCCCUCCUAAGGAGACGAUUGCGGGUUCGAGUCCCGUAUGGGGUG [U2G G6U C27U A43C C46U C66U A69G A70G C71U] | -0.369
GUUCCUUUGGCGUAAUGGUAACGCGUCUCCCUCCUAAGGAGAAGAUUGCGGGUUCGAGUCCCGUAAGGGGUG [G6U C46U C66A A69G A70G C71U] | -0.414
AGUCCUUUGGCGUAAUGGUAACGCGUUUCCCUCCUAAGGAGAAGACUGCGGGUUCGAGUCCCGUAAGGAGCG [G1A U2G G6U C27U C66A A70G] | -0.268
GUUCCGUUGGCGUAAUGGUAACGCGUCUCCCUCCUAAGGAGAAGAUUGCGGGUUCGAGUCCCGUACGGAAUG [C46U C71U] | -0.00784
ACUCCUUUGGCGUAAUGGUAACGCGUCUCCCUCCUAAGGAGAAGAUUGCGGGUUCGAGUCCCGUACGGGUUG [G1A U2C G6U C46U A69G A70U C71U] | -0.249
ACUCCUUUGGCGUAAUGGUAACGCGUCUCCCUCCUAAGGAGAAGAUUGCGGGUUCGAGUCCCGUACGGAAUG [G1A U2C G6U C46U C71U] | -0.111
AUUCCUUUGGCGUAAUGGUAACGCGUUUCCCUCCUAAGGAGACGAUUGCGGGUUCGAGUCCCGUAAGGGUUG [G1A G6U C27U A43C C46U C66A A69G A70U C71U] | -0.426
AUUCCUUUGGCGUAAUGGUAACGCGUUUCCCUCCUAAGGAGAAGACUGCGGGUUCGAGUCCCGUACGGAAUG [G1A G6U C27U C71U] | -0.251
GGUCCGUUGGCGUAAUGGUAACGCGUCUCCCUCCUAAGGAGACGAUUGCGGGUUCGAGUCCCGUAUGGAUUG [U2G A43C C46U C66U A70U C71U] | -0.214
AUUCCGUUGGCGUAAUGGUAACGCGUUUCCCUCCUAAGGAGACGACUGCGGGUUCGAGUCCCGUAUGGAUUG [G1A C27U A43C C66U A70U C71U] | -0.51
AUUCCGUUGGCGUAAUGGUAACGCGUCUCCCUCCUAAGGAGACGACUGCGGGUUCGAGUCCCGUAUGGGUCG [G1A A43C C66U A69G A70U] | -0.373
GUUCCGUUGGCGUAAUGGUAACGCGUUUCCCUCCUAAGGAGACGAUUGCGGGUUCGAGUCCCGUAUGGGACG [C27U A43C C46U C66U A69G] | -0.204
ACUCCUUUGGCGUAAUGGUAACGCGUCUCCCUCCUAAGGAGACGAUUGCGGGUUCGAGUCCCGUAUGGAGUG [G1A U2C G6U A43C C46U C66U A70G C71U] | -0.267
AUUCCGUUGGCGUAAUGGUAACGCGUUUCCCUCCUAAGGAGAAGAUUGCGGGUUCGAGUCCCGUAUGGAACG [G1A C27U C46U C66U] | -0.215
AUUCCAUUGGCGUAAUGGUAACGCGUUUCCCUCCUAAGGAGACGACUGCGGGUUCGAGUCCCGUACGGAAUG [G1A G6A C27U A43C C71U] | -0.213
AUUCCAUUGGCGUAAUGGUAACGCGUCUCCCUCCUAAGGAGACGAUUGCGGGUUCGAGUCCCGUAAGGAUCG [G1A G6A A43C C46U C66A A70U] | -0.143
ACUCCGUUGGCGUAAUGGUAACGCGUUUCCCUCCUAAGGAGACGAUUGCGGGUUCGAGUCCCGUACGGAACG [G1A U2C C27U A43C C46U] | -0.0167
GCUCCGUUGGCGUAAUGGUAACGCGUUUCCCUCCUAAGGAGAAGAUUGCGGGUUCGAGUCCCGUAAGGGGCG [U2C C27U C46U C66A A69G A70G] | -0.227
GCUCCAUUGGCGUAAUGGUAACGCGUUUCCCUCCUAAGGAGACGACUGCGGGUUCGAGUCCCGUACGGAAUG [U2C G6A C27U A43C C71U] | -0.209
